From publication PMC3483880 (Pure and applied chemistry. Chimie pure et appliquee, 2012)
Values after ≈ are worked out from the molar mass of the structure shown. “Also recorded” adds a separate entry of the source. Read-outs that look alike come from different tables or passages of the source.

Columns and labels:
Murine macrophages = test: Toxicity towards murine macrophages; assay type: cell-based; details: for IC50: read-out: Murine macrophages (IC50)
[1] = target: Leishmania DNA topoisomerase IB enzyme (LdTopIB) (Leishmania donovani, UniProt A0A3Q8IHS4+Q8WQM6); test: Inhibition of the relaxation activity of recombinant LdTopIB; assay type: biochemical; details: plasmid DNA relaxation assay
Outline: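 One unit of recombinant Leishmania donovani TopIB was incubated with negatively supercoiled pHOT plasmid DNA for 30 min at 37 °C, with test compound at 3.1–150 or 3.125–100 µM. A DMSO lane served as control. Reactions were stopped with 1% SDS plus 6.1 µg proteinase K. Products were separated on agarose gel and stained with ethidium bromide to score supercoiled, nicked and relaxed topoisomer bands.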

[2] = system: Leishmania donovani promastigotes; test: Antiprotozoal activity; assay type: cell-based; details: for EC50: read-out: L. donovani promastigotes (EC50)
[3] = system: L. donovani promastigotes; details: at 100 μg/mL; cited from earlier work
L. donovani = details: cited from earlier work
[4] = system: Leishmania donovani promastigotes; details: earlier work; cited from earlier work
human TopIB (hTopIB) = test: Inhibition of the relaxation activity of human TopIB; assay type: biochemical; details: 3.125−100 μM acid 1, 30 min at 37°C
Outline: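 Human TopIB relaxed supercoiled pHOT plasmid DNA alongside recombinant LdTopIB, with test compound at 3.125–100 µM and a DMSO vehicle lane. Reactions stopped with 1% SDS plus 6.1 µg proteinase K. Products resolved on agarose gel and stained with ethidium bromide. Supercoiled, nicked and relaxed topoisomer bands scored against a DNA-only lane (0.2 µg plasmid).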

| Compound | IC50 (Murine macrophages) [µM] | EC50 [2] [µM] | Effect on motility of L. donovani promastigotes [3] | Effectiveness against L. donovani promastigotes (in words) [2] | other results |
| --- | --- | --- | --- | --- | --- |
| CCCCCCCCCCC#CCCCC(OC)C(=O)O (racemic) [Acid 2, (±)-2-methoxy-6-heptadecynoic acid] | > 700 | 74 ± 17.1 | – | – | Toxicity towards murine macrophages (in words) (Murine macrophages): did not display toxicity towards murine macrophages; Inhibition of LdTopIB (in words) [1]: inhibit LdTopIB |
| CCCCCCCCCC(=O)O [n-decanoic acid] | – | – | inhibited the motility | – | – |
| CCCCCCCCCCCCCCCCOP(=O)([O-])OCC[N+](C)(C)C [miltefosine] | – | – | – | – | IC50 (Murine macrophages; Mus musculus, Macrophage): 1.9 ± 0.4 µM; EC50 ([2]; Leishmania donovani): 0.8 ± 0.1 µM |
| CCCCCCCC/C=C\CCCCCCCC(=O)O [oleic acid] | – | – | no effect | – | MIC against L. donovani (L. donovani): 90 µM (≈ 25.4 µg/mL) |
| CCCCCCCCCCCCCCCCCC(=O)O [n-octadecanoic acid] | – | – | – | – | MIC against L. donovani (L. donovani): 1390 µM (≈ 395 µg/mL) |
| CCCCCCCCCC/C=C\CCCCC(=O)O [6Z-heptadecenoic, 6Z-heptadecenoic acid] | 44.4 ± 1.6 | > 100 | – | not effective against L. donovani promastigotes | – |
| CCCCCCCCCCCCCCCC(=O)O [n-hexadecanoic acid] | – | – | inhibited the motility | – | – |
| CCCCCCCCCCCCCCCCC(=O)O [n-heptadecanoic, n-heptadecanoic acid] | 52.6 ± 7.5 | > 100 | – | not effective at all against the parasite | Effectiveness towards L. donovani promastigotes (in words) [4]: not effective at all |
| CCCCCCCCCCCCCCCCCCCC(=O)O [n-eicosanoic acid] | – | – | – | – | Effectiveness towards L. donovani promastigotes (in words) [4]: not effective at all |
| CCCCCCCCCCC#CCCCCC(=O)O [6-heptadecynoic, 6-heptadecynoic acid] | – | – | – | – | Toxicity towards murine macrophages (in words) (Murine macrophages): considerable toxicity towards murine macrophages; IC50 (Murine macrophages; Mus musculus, Macrophage): 21.3 ± 0.9 µM; EC50 ([2]; Leishmania donovani): 25.1 ± 1.4 µM |
| CCCCCCCCCCCC(=O)O [n-dodecanoic acid] | – | – | inhibited the motility | – | – |
| CCCCCCCCCCCCCCCC(OC)C(=O)O (racemic) [Acid 3, (±)-2-methoxyheptadecanoic acid] | > 1000 | > 1000 | – | not effective at all against the parasite | Inhibition of LdTopIB (in words) [1]: did not inhibit LdTopIB; also recorded: do not inhibit the enzyme; also recorded: not inhibiting the enzyme |
| CCCCCCCCCC/C=C\CCCC(OC)C(=O)O (racemic) [Acid 1, (±)-2-methoxy-6Z-heptadecenoic acid] | 484 ± 15.8 | 404 ± 11.9 | – | not effective against L. donovani promastigotes | Inhibition of hTopIB (in words) (human TopIB (hTopIB)): not effective against hTopIB; Inhibition of LdTopIB (in words) [1]: able to inhibit LdTopIB |
